Shown are actives, neighbours in structure and some others; about 3.8% of the full set was active somewhere.
RGS4 act – RGS4 potentiators or activators, primary screen, cell-based, HEK293 M3R inducible RGS4, calcium flux; carbachol calcium flux Fluo4; active compounds read low; B-score at 10 µM; hit rate 0.92% among 310,000;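 active = B-score of the integrated calcium signal more than 4 SD below the library mean, with starting fluorescence not abnormally high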;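 also: negative B-score means reduced calcium response which marks RGS4 activation or potentiation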
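Material: M3R-expressing HEK293 line, RGS4 induced by doxycycline | Schedule: Overnight RGS4 induction, 30 min dye load 37 °C, 20 min compound RT | Measured by: Fluo4 fluorescence kinetic imaging of calcium | Read-out: Integrated calcium ratio converted to B score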
MrgX1 allo act – positive allosteric modulators of MrgX1, primary screen, HEK293 cells, Fluo-4 calcium flux; Mas-related G-protein coupled receptor member X1 (Homo sapiens), Q96LB2; FDSS; active compounds read high; B-score at 10 µM; hit rate 0.63% among 310,000; AID 588675, 2011;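 active = plate-corrected calcium response at least 3 library SD above typical, normal starting fluorescence, not activating the receptor alone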;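 also: compound read alongside a low EC10 to EC30 dose of BAM8-22 agonist; peak minus trough fluorescence over baseline measured at the second addition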
Target sequence (Q96LB2 whole entry, looked up): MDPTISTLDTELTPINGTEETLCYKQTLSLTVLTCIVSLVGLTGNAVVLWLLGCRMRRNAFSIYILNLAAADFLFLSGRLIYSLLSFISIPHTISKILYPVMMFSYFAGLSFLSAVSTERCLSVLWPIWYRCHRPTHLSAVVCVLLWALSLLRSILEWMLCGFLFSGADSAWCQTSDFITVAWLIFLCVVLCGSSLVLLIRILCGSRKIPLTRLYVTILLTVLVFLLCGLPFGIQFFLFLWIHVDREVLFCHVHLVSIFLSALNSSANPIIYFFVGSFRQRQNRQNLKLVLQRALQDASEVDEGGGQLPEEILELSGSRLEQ
MrgX1 ag – agonists of human MrgX1 receptor, primary screen, HEK293 cells, Fluo-4 calcium flux; AID 588627, 2011; Fluo-4 calcium fluorescence, agonist mode; active compounds read high; B-score at 10 µM; hit rate 0.44% among 310,000;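 active = calcium response B-score plate-corrected fluorescence ratio at least 3 library SD, with starting fluorescence B-score inside 5 SD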
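Test system: Stable human MrgX1 HEK293 cell line | Schedule: Overnight plating before 1 h dye loading | Read-out basis: Baseline-normalised fluorescence change ratio, B-scored | Detection: Kinetic calcium dye fluorescence, Fluo-4 NW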
Lipid droplet – inhibitors of hepatocyte lipid droplet formation, primary screen, imaging, high-throughput imaging, BODIPY stain; AML12 mouse hepatocytes, oleate lipid droplets; inhibition, % at 6.5 µM; hit rate 0.4% among 240,000; AID 1656, 2009;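 active = lipid droplet intensity inhibited by at least 50%, with more than 500 cells counted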
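Assay system: AML12 mouse liver cells | Compound: 6.5 µM single-point dosing | Schedule: Overnight exposure | Technique: Fluorescence imaging, 20x objective, two fields per well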
MrgX1 antag – antagonists of human MrgX1 receptor, primary screen, HEK293 cells, Fluo-4 calcium flux; Mas-related G-protein coupled receptor member X1 (Homo sapiens), Q96LB2; BAM8-22 antagonism; active compounds read low; B-score at 10 µM; hit rate 1.3% among 310,000; AID 588676, 2011;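 active = calcium-response B-score plate-corrected more than 3 library SD below zero, starting fluorescence within 5 deviations, no agonist response on first addition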;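 also: peak minus trough fluorescence over baseline after final BAM8-22 challenge near maximal dose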
RGS4 block – RGS4 inhibitors, primary screen, cell-based, HEK293 M3R inducible RGS4, calcium flux. B-score at 10 µM. Fluo-4 calcium flux; active compounds read high; triggered by carbachol at its EC20. Regulator of G-protein signaling 4 (Homo sapiens), P49798. hit rate 0.45% among 310,000;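 active = B-score, a plate-corrected calcium signal, over three deviations above library mean, with baseline fluorescence within five deviations of library mean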;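 also: RGS4 expression induced by doxycycline in cells with stable M3 receptor; B-score is computed from the integrated fluorescence ratio over baseline after carbachol; higher B-score means a larger calcium signal and so more RGS4 inhibition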
Target sequence (P49798 whole entry, looked up): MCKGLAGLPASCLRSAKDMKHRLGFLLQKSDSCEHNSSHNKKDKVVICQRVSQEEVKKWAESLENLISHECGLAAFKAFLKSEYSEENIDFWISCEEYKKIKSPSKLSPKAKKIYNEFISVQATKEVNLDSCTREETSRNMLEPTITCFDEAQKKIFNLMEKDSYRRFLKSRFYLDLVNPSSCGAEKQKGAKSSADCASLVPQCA
MrgX1 antag conf – MrgX1 receptor antagonists, duplicate retest, confirmation, HEK293 cells, Fluo-4 calcium flux; shares compounds with MrgX1 antag; BAM8-22 calcium flux; active compounds read low; remaining BAM8-22 calcium response % of control (active compounds read low), % at 10 µM; hit rate 19% among 2,300;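 active = remaining agonist calcium response no higher than 100% minus 3 SD of agonist-only control wells, with starting fluorescence near control levels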;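 also: agonist BAM8-22 given at a near maximal EC90 to ECmax level; peak minus minimum fluorescence divided by baseline after agonist addition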
HEK293 Ca flux – nonspecific calcium signal in parental HEK293, confirmation, counter-screen for MrgX1 antagonist project, parental HEK293 cells, Fluo-4 calcium flux; hit rate 2% among 4,000; AID 624111, 2012; fluorescence ratio F(max-min)/F0 at 10 µM; shares compounds with MrgX1 antag; Fluo-4 calcium fluorescence, FDSS;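 active = duplicate-averaged calcium fluorescence ratio at least three times the standard deviation of buffer wells, a nonspecific response in parental cells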
HEK293 Ca counter – calcium response in parental HEK293 cells, primary screen, counter-screen for MrgX1 allosteric activator project, cell-based, Fluo-4 calcium flux, duplicate. hit rate 0.4% among 4,000. fluorescence ratio F(max-min)/F0 at 10 µM. shares compounds with MrgX1 antag. Fluo-4 fluorescence ratio; active compounds read high;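 active = calcium fluorescence ratio, averaged over duplicates, at least 3 SD of the buffer-well ratio, meaning a nonspecific response in receptor-free cells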;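 also: untransfected parental HEK293 lacking MrgX1 used as counterscreen for MrgX1 allosteric activators; fluorescence change taken during the second addition on a kinetic imager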
HEK293 Ca cntr2 – calcium response in parental HEK293 cells, primary screen, counter-screen for MrgX1 agonist project, cell-based, Fluo-4 calcium flux, duplicate, agonist mode; shares compounds with MrgX1 antag; Fluo-4 calcium fluorescence (FDSS); active compounds read high; fluorescence ratio F(max-min)/F0 at 10 µM; hit rate 8.7% among 4,000; AID 624115, 2012;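 active = calcium fluorescence ratio at least three times the spread of buffer wells, meaning a non-specific response in parental cells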
Numbers without * were called inactive; i = inactive; · = no result given.

SMILES | RGS4 act | MrgX1 allo act | MrgX1 ag | Lipid droplet | MrgX1 antag | RGS4 block | MrgX1 antag conf | HEK293 Ca flux | HEK293 Ca counter | HEK293 Ca cntr2
COc1ccc(C(C)NC(=O)c2cccc([N+](=O)[O-])c2)cc1OC (stereo not drawn) | i | i | i | 6 | i | i | · | · | · | ·
Cc1cccc(-n2ncc3c(NCCc4ccc(S(N)(=O)=O)cc4)ncnc32)c1 | i | i | i | · | -5.5* | i | 82%* | i | i | i
CCn1c(-c2ccc(N)cc2)nc2ccccc21 | i | i | i | · | i | i | · | · | · | ·
Cc1cc2c(C)nc3ccccc3c2o1 | i | i | i | · | -4.7* | i | i | i | i | i
O=[N+]([O-])c1ccc(-c2nc3ccc([N+](=O)[O-])cc3[nH]2)cc1 | i | i | i | · | -10* | i | i | i | i | i
Cc1ccc(CC2C(=O)N(c3nc(C)cc(C)n3)C(=O)C2C)cc1 (stereo not drawn) | i | i | i | -18 | i | i | · | · | · | ·
COc1ccc(NC(=O)c2ccc(Cl)c(S(=O)(=O)N3CCc4ccccc4C3)c2)cn1 | i | i | i | -17 | -5.5* | i | 38%* | i | i | i
Cc1cccc(NC(=O)CCCCCN2C(=O)[C@@H]3Cc4ccccc4CN3C2=O)c1 | i | i | i | 1 | i | i | · | · | · | ·
CC(C)(C)CC(C)(C)Nc1c(-c2ccc(O)cc2)nc2cnccn12 | i | i | i | · | i | i | · | · | · | ·
COC(=O)c1c(C)oc(C)c(C(=O)OC)c1=O | i | i | i | · | -7* | i | i | i | i | i
O=C(CCc1ccncc1)N1CCCC(Nc2ccc(F)c(F)c2)C1 (stereo not drawn) | i | i | i | 2 | i | i | · | · | · | ·
COc1ccc(-c2nnn(CC(=O)N3CCOCC3)n2)cc1 | i | i | i | 18 | i | i | · | · | · | ·
COc1cc(C(=O)NCC2CCCN2S(=O)(=O)c2cccs2)cc(OC)c1OC (stereo not drawn) | i | i | i | · | -7.7* | i | i | i | i | i
CC(C)OC(=O)c1ccc(COC(=O)c2cnccn2)cc1 | i | i | i | 5 | -5.4* | i | i | i | i | i
COC(=O)CCCCCCCCCC[N+]1(C)CCCCC1 | i | i | i | -3 | i | i | · | · | · | ·
O=C(NS(=O)(=O)c1ccc(Cl)cc1)c1ccccc1 | i | i | i | -13 | -4.9* | i | i | i | i | i
CN(C)c1ccc(C2N(c3ccc(Cl)cc3)C(=O)C3CCCN32)cc1 (stereo not drawn) | i | i | i | · | -6* | i | i | i | i | i
Cc1ccc(OCC(=O)Nn2c(C)nc3ccccc3c2=O)c(C(C)C)c1 | i | i | i | · | -11* | i | i | i | i | i
CCOC(=O)c1cc2c(=O)n3ccccc3nc2n(Cc2ccco2)c1=NC(=O)c1cccnc1 | i | i | i | · | -15* | i | i | i | i | i
COc1cccc(CN2CCN(Cc3ccon3)CC2CCO)c1 (stereo not drawn) | i | i | i | -19 | i | i | · | · | · | ·
COC(=O)C1=C(C)NC(=O)C1(Nc1ccc(Cl)cn1)C(F)(F)F (stereo not drawn) | i | i | i | 17 | -4.6* | i | i | i | i | i
O=[N+]([O-])c1c(Nc2cccc(O)c2)cc(Cl)c2nonc12 | i | i | i | 1 | -11* | i | i | i | i | i
COc1cc(-c2nnc(-c3ccccc3)o2)cc(OC)c1OC | i | i | i | 11 | -4.9* | i | i | i | i | i
O=C(CCN1C(=O)c2ccccc2C1=O)Nc1sc2c(c1C(=O)NCc1ccco1)CCCC2 | i | i | i | -2 | -4.9* | i | i | i | i | i
CN1C(C)(C)CCCC1(C)C | · | i | i | · | -7* | · | 77%* | i | i | i
O=C(NC1CC1)C1CCN(c2ncccn2)CC1 | i | i | i | 20 | i | i | · | · | · | ·
COc1ccc(C(=O)/C=C/c2ccc(O)cc2)cc1 | i | i | i | 12 | i | i | · | · | · | ·
O=C(COC(=O)CCc1ccc(S(=O)(=O)N2CCOCC2)cc1)NCc1ccccc1Cl | i | i | i | -2 | i | i | · | · | · | ·
CC(=O)Nc1ccc2c(c1)CCCC2=O | i | i | i | -18 | -4.6* | i | 77%* | i | i | i
O=C(CNC(=O)Cc1ccccc1)NCC(=O)OCC(=O)c1ccc(F)cc1 | i | i | i | -5 | i | i | · | · | · | ·

High-throughput results deposited in PubChem by several laboratories.
